The record followed here is PubChem BioAssay AID493149 (Broad Institute, 2011).

Where “and” joins values, the source holds several entries; their conditions need not be identical. Equal values may be shown once. Results filed as inconclusive are left out. Calls of active or inactive are those of the source.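 The calls were made as follows: active = every repeat run gives a falling-signal curve whose half-maximal concentration stays within the set limit; inconclusive = runs disagree, flat moderate inhibition, or unreliable fit; inactive = flat weak response, opposite effect, or too weak.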

The test system of one test is C. albicans CaCi-8 + fluconazole, Alamar Blue growth, 48 h. Briefly: growth inhibition of resistant C. albicans with fluconazole, dose response, CaCi-8 strain, Alamar Blue, dry powder, set 9 (AID 493149).
Details: not given
In short, it runs like this:
(§1)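 Material: Fluconazole-resistant C. albicans strain CaCi-8 | Timing: 48 h compound growth at 37 °C, 2 h RT dye | Medium: Defined RPMI/MOPS medium, glucose, uridine | Signal: Alamar Blue fluorescence, 1:200 final, Ex 544 nm, Em 590 nm | Also added: Fluconazole at 8 µg/mL final, sub-toxic level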
What is called AC50 is the midpoint of the concentration-response curve, whichever way the signal moves. With `COC(=O)[C@@H](C)n1nc(-c2ccccc2)c2ccccc21` (racemic), the half-maximal activity concentration (AC50) is 15.9 µM. Still for that read-out and setting: the result for `COC(=O)Cn1nc(-c2ccccc2)c2ccc(C)cc21` reads 7.29 µM; that for `COC(=O)Cn1nc(-c2cccc(F)c2)c2ccccc21`, 2.14 µM; that for `COC(=O)Cn1nc(-c2ccccc2OC)c2ccccc21`, 10.2 µM. Still for that read-out and setting: with `COC(=O)Cn1nc(-c2ccc(OC)cc2)c2ccccc21` the figure was 8.3 µM. The same measure, in the same setting: with `COC(=O)Cn1nc(-c2cccc(OC)c2)c2ccccc21` the figure was 1.2 µM; with `COC(=O)Cn1nc(-c2ccccc2)c2cc(OC)ccc21`, 18.6 µM. Regarding `COC(=O)Cn1nc(-c2ccccc2)c2cc(F)ccc21`, the AC50 was 6.98 µM. On the same count and under the same terms, the result for `COC(=O)Cn1c2ccccc2c2nc3n(c(=O)c21)CCS3` reads 8.51 µM; that for `COC(=O)Cn1nc(-c2ccc(F)cc2)c2ccccc21`, 8.21 µM. On the same count and under the same terms, with `COC(=O)Cn1nc(-c2ccccc2)c2ccc(Cl)cc21` the figure was 8.57 µM. Same read-out and setting: with `COC(=O)Cn1nc(-c2ccccc2C)c2ccccc21` the figure was 6.96 µM.

Turning to `COC(=O)Cn1nc(-c2ccccc2)c2ccc(F)cc21`, the AC50 was 8.34 µM. Same read-out and setting: with `COC(=O)Cn1nc(-c2cccc(C)c2)c2ccccc21` the figure was 1.34 µM.

On to `O=C(Cn1c2ccccc2c2nc3n(c(=O)c21)CCS3)N1CCCC1`, for which the AC50 is 1.65 µM and 3.48 µM.

With `COC(=O)Cn1nc(-c2ccccc2)c2cc(C)ccc21`, the AC50 is 5.33 µM. On the same count and under the same terms, the result for `COC(=O)Cn1nc(-c2ccccc2)c2ccccc21` reads 2.18 µM; that for `COC(=O)Cn1nc(-c2ccccc2)c2ccc(OC)cc21`, 12.7 µM.

Test system in another test: not listed separately
The test is described as above. The settings on record: C. albicans CaCi-8 + fluconazole, Alamar Blue growth, 48 h; at 19.5 µM (top of the series). A digest of the protocol:
as §1
A general note: Resazurin is reduced to fluorescent resorufin, in cell work by metabolically active cells.
On to `COC(=O)Cn1nc(-c2cncnc2)c2ccccc21`, for which the activity change, negative = inhibition was -4.22% (inactive).

Still in this test, the particulars now being: C. albicans CaCi-8 + fluconazole, Alamar Blue growth, 48 h; at 26 µM (top of the series).
In the case of `c1ccc(-c2nn(Cc3nn[nH]n3)c3ccccc23)cc1`, the activity change, negative = inhibition was -10.1% (inactive). On the same count and under the same terms, the result for `COC(=O)Cn1nc(-c2ccccc2)c2ccc(C#N)cc21` reads -13.5% (inactive). On the same count and under the same terms, the result for `CCOC(=O)Cn1nc(-c2ccccc2)c2ccccc21` reads -1.88% (inactive); that for `COC(=O)Cn1nc(-c2ccc(C(F)(F)F)cc2)c2ccccc21`, -7.01% (inactive); that for `COC(=O)CCn1nc(-c2ccccc2)c2ccccc21`, -11.6% (inactive). The same measure, in the same setting: with `O=C(Cn1nc(-c2ccccc2)c2ccccc21)Oc1ccccc1` the figure was -1.98% (inactive); with `N#CCn1nc(-c2ccccc2)c2ccccc21`, -24.1% (inactive); with `CC(C)OC(=O)Cn1nc(-c2ccccc2)c2ccccc21`, 6.95% (inactive). Regarding `CC(C)(C)OC(=O)Cn1nc(-c2ccccc2)c2ccccc21`, the activity change, negative = inhibition was 14.2% (inactive). Same read-out and setting: the result for `c1ccc(-c2nn(Cc3ncco3)c3ccccc23)cc1` reads 4.54% (inactive).
